The values below come from ChEMBL document CHEMBL2346500, “Design and synthesis of dual-action inhibitors targeting histone deacetylases and 3-hydroxy-3-methylglutaryl coenzyme A reductase for cancer treatment” (J Med Chem, 2013).

The target of experiment [1] is T1, Protein deacetylase HDAC6 (Homo sapiens, UniProt Q9UBN7).
T1 sequence (Q9UBN7 whole entry): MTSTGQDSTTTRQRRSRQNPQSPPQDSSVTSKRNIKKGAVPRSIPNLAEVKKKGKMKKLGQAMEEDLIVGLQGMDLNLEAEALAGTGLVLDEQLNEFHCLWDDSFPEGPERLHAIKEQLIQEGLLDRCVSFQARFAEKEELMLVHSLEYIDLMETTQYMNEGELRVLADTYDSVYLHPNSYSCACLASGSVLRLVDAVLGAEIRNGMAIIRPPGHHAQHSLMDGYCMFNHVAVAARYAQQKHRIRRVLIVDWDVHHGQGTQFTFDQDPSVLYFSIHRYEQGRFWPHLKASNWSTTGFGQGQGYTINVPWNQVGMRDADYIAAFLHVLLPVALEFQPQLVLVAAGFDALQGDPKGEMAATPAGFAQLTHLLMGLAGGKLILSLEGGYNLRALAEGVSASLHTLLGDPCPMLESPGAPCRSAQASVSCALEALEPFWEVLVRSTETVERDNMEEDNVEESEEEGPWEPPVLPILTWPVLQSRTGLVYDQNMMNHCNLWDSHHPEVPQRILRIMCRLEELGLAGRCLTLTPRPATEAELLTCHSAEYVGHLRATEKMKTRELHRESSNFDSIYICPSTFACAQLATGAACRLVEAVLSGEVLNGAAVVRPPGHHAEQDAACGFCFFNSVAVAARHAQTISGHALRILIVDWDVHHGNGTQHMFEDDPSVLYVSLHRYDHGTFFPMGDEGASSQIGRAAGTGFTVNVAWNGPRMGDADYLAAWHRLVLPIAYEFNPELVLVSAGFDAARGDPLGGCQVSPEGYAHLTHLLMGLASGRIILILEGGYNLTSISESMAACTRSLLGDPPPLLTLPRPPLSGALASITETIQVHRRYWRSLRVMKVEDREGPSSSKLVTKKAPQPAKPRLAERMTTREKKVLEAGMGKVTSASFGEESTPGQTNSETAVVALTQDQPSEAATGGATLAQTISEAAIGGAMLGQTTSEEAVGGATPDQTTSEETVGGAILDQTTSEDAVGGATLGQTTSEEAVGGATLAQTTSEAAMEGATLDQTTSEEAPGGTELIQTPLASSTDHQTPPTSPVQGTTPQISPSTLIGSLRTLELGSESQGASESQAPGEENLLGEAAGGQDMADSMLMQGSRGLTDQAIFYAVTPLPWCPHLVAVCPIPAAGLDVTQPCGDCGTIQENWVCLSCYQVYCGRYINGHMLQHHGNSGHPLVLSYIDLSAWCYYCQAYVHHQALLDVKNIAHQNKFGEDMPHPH
Briefly: Inhibition of recombinant HDAC6 (unknown origin) after 10 mins by fluorimetric analysis.

For a further experiment, the target named is Histone deacetylase 2 (Homo sapiens, UniProt Q92769). Briefly: Inhibition of recombinant HDAC2 (unknown origin) after 10 mins by fluorimetric analysis.
The next experiment has as its target Histone deacetylase 1 (Homo sapiens, UniProt Q13547). Briefly: Inhibition of recombinant HDAC1 (unknown origin) after 10 mins by fluorimetric analysis.
Experiment [2] deals with A549. Nature of the experiment: Selectivity index, ratio of IC50 for human HS68 cells to IC50 for human A549 cells. The class given is functional.
The subject of experiment [3] is A549. Briefly: Selectivity index, ratio of IC50 for mouse MEF cells to IC50 for human A549 cells. The class given is functional.
A further experiment relates to Hs68. Briefly: Cytotoxicity against human HS68 cells after 72 hrs by MTT assay. The class given is ADME, cell-based. The note with it: Hs68, 72 h. For orientation: Tetrazolium assays rely on reduction of a dye to a coloured formazan, in cell work by metabolically active cells.
A further experiment concerns MEF. Nature of the experiment: Cytotoxicity against mouse MEF cells after 72 hrs by MTT assay. The format is ADME, cell-based.
Experiment [4] deals with T2, Protein deacetylase HDAC6 (Homo sapiens) (UniProt Q9UBN7).
T2 sequence (whole entry): T1 sequence (Q9UBN7 whole entry)
Briefly: Inhibition of HDAC6 in human A549 cells assessed as increase in tubulin acetylation after 24 hrs by Western blotting analysis. The class given is cell-based. The procedure, abridged:
(§1)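 A549 cells (DMEM, 10% FBS, penicillin/streptomycin, 5% CO2) exposed to compounds at indicated doses for 24 h. Cells lysed on ice, total lysates run on SDS–PAGE and immunoblotted with antibodies to acetyl-histone H3, acetyl-tubulin and actin. Loading normalised to β-actin.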

For experiment [5], the target named is Histone deacetylase (Homo sapiens) (UniProt Q13547+O15379+Q9UBN7+Q92769+Q9UQL6+Q8WUI4+Q9BY41+Q96DB2+P56524+Q9UKV0+Q969S8). Briefly: Inhibition of class 1 HDAC in human A549 cells assessed as increase in histone acetylation after 24 hrs by Western blotting analysis. The class given is cell-based. Summed up: as §1
For orientation: Immunoblotting shows a protein as a band on a membrane.

For experiment [6], the target named is T3, 3-hydroxy-3-methylglutaryl-coenzyme A reductase (Homo sapiens, UniProt P04035).
T3 sequence (P04035 whole entry): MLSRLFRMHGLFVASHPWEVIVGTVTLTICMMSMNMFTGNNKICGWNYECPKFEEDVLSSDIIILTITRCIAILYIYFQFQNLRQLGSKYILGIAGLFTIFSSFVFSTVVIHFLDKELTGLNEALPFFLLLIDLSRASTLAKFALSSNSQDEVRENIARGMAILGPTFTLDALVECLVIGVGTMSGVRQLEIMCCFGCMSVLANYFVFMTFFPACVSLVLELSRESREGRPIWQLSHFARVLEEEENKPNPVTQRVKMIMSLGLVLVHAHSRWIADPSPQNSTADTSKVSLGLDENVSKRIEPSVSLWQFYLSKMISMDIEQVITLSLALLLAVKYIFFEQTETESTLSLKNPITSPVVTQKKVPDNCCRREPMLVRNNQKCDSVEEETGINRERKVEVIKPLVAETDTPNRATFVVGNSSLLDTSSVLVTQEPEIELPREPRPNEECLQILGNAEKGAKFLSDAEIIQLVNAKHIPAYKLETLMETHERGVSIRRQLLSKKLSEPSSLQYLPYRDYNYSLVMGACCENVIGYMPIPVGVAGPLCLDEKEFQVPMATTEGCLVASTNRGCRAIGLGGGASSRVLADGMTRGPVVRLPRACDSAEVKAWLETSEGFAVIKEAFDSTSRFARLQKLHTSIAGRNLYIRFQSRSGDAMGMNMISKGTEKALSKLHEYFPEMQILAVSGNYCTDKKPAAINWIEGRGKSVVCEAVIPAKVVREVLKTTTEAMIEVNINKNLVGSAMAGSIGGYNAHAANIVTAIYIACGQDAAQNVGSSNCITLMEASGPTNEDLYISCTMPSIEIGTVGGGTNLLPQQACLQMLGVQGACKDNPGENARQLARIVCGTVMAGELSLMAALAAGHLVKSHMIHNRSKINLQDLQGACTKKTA
Briefly: Inhibition of HMG-CoA reductase in human A549 cells after 5 mins by spectrophotometric analysis.

Experiment [7] concerns the target T3, 3-hydroxy-3-methylglutaryl-coenzyme A reductase. Briefly: Inhibition of recombinant HMG-CoA reductase (unknown origin) after 10 mins by spectrophotometric analysis.
Experiment [8] deals with A549. Briefly: Cytotoxicity against human A549 cells after 72 hrs by MTT assay. The class given is functional, cell-based. Conditions: A549, 72 h.

Histone deacetylase 1, sequence (Q13547 whole entry): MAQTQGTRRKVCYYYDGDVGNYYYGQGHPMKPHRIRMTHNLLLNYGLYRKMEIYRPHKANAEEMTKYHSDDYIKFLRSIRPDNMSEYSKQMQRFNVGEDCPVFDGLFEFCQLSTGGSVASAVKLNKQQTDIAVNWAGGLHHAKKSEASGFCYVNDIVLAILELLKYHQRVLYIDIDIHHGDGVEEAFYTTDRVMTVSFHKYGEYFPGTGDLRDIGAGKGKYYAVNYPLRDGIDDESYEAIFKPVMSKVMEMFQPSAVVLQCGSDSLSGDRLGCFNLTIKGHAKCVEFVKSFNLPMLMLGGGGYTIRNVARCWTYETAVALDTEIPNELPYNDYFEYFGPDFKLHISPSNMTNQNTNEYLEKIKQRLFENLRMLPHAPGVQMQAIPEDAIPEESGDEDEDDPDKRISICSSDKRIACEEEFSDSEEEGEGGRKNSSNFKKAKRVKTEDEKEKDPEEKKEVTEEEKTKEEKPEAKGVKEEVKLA
Histone deacetylase 2, sequence (Q92769 whole entry): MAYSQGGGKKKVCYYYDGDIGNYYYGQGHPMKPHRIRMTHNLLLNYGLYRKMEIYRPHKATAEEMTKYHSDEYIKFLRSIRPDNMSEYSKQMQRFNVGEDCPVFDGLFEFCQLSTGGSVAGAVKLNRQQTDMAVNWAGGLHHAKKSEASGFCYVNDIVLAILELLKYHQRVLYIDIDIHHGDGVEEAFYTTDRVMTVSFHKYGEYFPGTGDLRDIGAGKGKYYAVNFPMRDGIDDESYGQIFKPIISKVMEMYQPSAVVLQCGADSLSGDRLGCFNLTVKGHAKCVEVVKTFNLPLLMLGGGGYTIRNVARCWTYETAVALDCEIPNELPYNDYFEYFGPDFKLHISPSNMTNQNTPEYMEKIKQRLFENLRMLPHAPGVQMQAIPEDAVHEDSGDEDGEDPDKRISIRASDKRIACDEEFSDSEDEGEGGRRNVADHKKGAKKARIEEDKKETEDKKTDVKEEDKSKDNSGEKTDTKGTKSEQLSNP

By IC50 is commonly meant the midpoint of a concentration-inhibition curve. Consider `C[C@H]1C=C2C=C[C@H](C)[C@H](CC[C@@H]3C[C@@H](O[Si](C)(C)C(C)(C)C)CC(=O)O3)[C@H]2[C@@H](OC(=O)NCCCCCCC(=O)NO)C1`, for which the IC50 in experiment [1] worked out at 140 nM; on Histone deacetylase 2 it was 658 nM; at Histone deacetylase 1, 122 nM.

Turning to `CCC(C)(C)C(=O)O[C@H]1C[C@@H](C)C=C2C=C[C@H](C)[C@H](CC[C@@H](O)C[C@@H](O)CC(=O)NO)[C@H]21`, the “Ratio IC50” value in the experiment on A549 [2] and in the experiment on A549 [3] was above 5 throughout. For the same compound, the IC50 with Hs68 is above 100 µM; with MEF it was above 100 µM; in experiment [6] it was 7.9 µM; in experiment [1], 69.5 nM; at Histone deacetylase 2, 414 nM; on Histone deacetylase 1, 63.4 nM. In experiment [7], the IC50 came out at 13.1 nM. Further, the inhibition entry in experiment [4] and in [5] was “Dose-dependent effect” throughout.

As for `CCC(C)(C)C(=O)O[C@H]1C[C@@H](C)C=C2C=C[C@H](C)[C@H](CC[C@@H]3C[C@@H](O)CC(=O)O3)[C@H]21` [SIMVASTATIN], the “Ratio IC50” value in the experiment with A549 [2] is recorded as 1.6; in the experiment with A549 [3] it was 2.3. Also, the IC50 worked out at 26.4 µM in the experiment with Hs68, 36.7 µM in the experiment on MEF and 16.3 µM with A549 [8].

`CC[C@H](C)C(=O)O[C@H]1C[C@@H](C)C=C2C=C[C@H](C)[C@H](CC[C@@H]3C[C@@H](O)CC(=O)O3)[C@H]21` [LOVASTATIN]: the IC50 in the experiment on Hs68 came to 23.2 µM; in the experiment on MEF, 35 µM.

With `C[C@H]1C=C2C=C[C@H](C)[C@H](CC[C@@H]3C[C@@H](O[Si](C)(C)C(C)(C)C)CC(=O)O3)[C@H]2[C@@H](OC(=O)NCc2ccc(-c3cn(CCCCCCC(=O)NO)nn3)cc2)C1`, the inhibition entry in experiment [4] and in experiment [5] was “Dose-dependent effect” throughout. Moreover, the IC50 came to 34 nM in experiment [1], 882 nM at Histone deacetylase 2 and 125 nM at Histone deacetylase 1.

Turning to `CC(C)c1nc(N(C)S(C)(=O)=O)nc(-c2ccc(F)cc2)c1/C=C/[C@@H](O)C[C@@H](O)CC(=O)NO`, the inhibition entry in experiment [4] and in experiment [5] was “Dose-dependent effect” each time. This compound also registered an IC50 in experiment [6] of 14.9 µM.

With `C[C@H]1C=C2C=C[C@H](C)[C@H](CC[C@@H]3C[C@@H](O[Si](C)(C)C(C)(C)C)CC(=O)O3)[C@H]2[C@@H](OC(=O)Nc2ccc(-c3cn(CCCCCCC(=O)NO)nn3)cc2)C1`, the inhibition entry in experiment [4] and in [5] was “Dose-dependent effect” each time. Besides, the IC50 in experiment [1] worked out at 127 nM; at Histone deacetylase 2, 463 nM; at Histone deacetylase 1, 159 nM.

As to `O=C(CCCCCCC(=O)Nc1ccccc1)NO` [VORINOSTAT], the IC50 in [7] was above 10000 nM.

As for `CC(C)c1c(C(=O)Nc2ccccc2)c(-c2ccccc2)c(-c2ccc(F)cc2)n1CC[C@@H](O)C[C@@H](O)CC(=O)NO`, the “Ratio IC50” value in the experiment on A549 [2] and in the experiment on A549 [3] was above 5.7 each time. Further, the IC50 is above 100 µM in the experiment with Hs68; above 100 µM in the experiment with MEF; 5.7 µM in experiment [6]; 86.6 nM in experiment [1]; 123 nM on Histone deacetylase 1; 12.3 nM in [7]. Also, the inhibition entry in experiment [4] and in experiment [5] was “Dose-dependent effect” each time.

In the experiment with MEF, `CC(C)c1c(C(=O)Nc2ccccc2)c(-c2ccccc2)c(-c2ccc(F)cc2)n1CC[C@@H](O)C[C@@H](O)CC(=O)O` [ATORVASTATIN] showed an IC50 of 30.7 µM.

As for `CC[C@H](C)C(=O)O[C@H]1C[C@@H](C)C=C2C=C[C@H](C)[C@H](CC[C@@H](O)C[C@@H](O)CC(=O)NO)[C@H]21`, the “Ratio IC50” value in the experiment with A549 [2] and in the experiment with A549 [3] was above 5.6 each time. Moreover, the IC50 was above 100 µM in the experiment with Hs68; above 100 µM in the experiment with MEF; 15.9 µM in experiment [6]; 51 nM in [1]; 468 nM at Histone deacetylase 2; 64.8 nM on Histone deacetylase 1. Further, the IC50 in [7] came out at 16.8 nM. Besides, the inhibition result in experiment [4] and in experiment [5] was “Dose-dependent effect” in each case.
